# This is a sample that favours compounds with a hit; in the whole collection about 3.5% have one here.
# MrgX1 PAM – positive allosteric modulators of MrgX1, primary screen, HEK293 cells, Fluo-4 calcium flux; Mas-related G-protein coupled receptor member X1 (Homo sapiens), Q96LB2; FDSS; active compounds read high; B-score at 10 µM; actives 0.63% (n = 310,000);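 active = plate-corrected calcium response at least 3 library SD above typical, normal starting fluorescence, not activating the receptor alone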;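 note: compound read alongside a low EC10 to EC30 dose of BAM8-22 agonist; peak minus trough fluorescence over baseline measured at the second addition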
# Target sequence (Q96LB2 whole entry, looked up): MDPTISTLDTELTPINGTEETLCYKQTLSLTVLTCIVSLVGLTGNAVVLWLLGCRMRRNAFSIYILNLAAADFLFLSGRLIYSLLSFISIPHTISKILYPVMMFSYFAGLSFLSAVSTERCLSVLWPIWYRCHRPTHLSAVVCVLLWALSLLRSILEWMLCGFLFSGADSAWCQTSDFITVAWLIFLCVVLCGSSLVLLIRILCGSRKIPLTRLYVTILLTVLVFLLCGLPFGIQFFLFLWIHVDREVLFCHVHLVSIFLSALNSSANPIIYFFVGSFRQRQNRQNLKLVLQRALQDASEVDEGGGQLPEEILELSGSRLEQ
# MrgX1 antag – antagonists of human MrgX1 receptor, primary screen, HEK293 cells, Fluo-4 calcium flux | actives 1.3% (n = 310,000) | Mas-related G-protein coupled receptor member X1 (Homo sapiens), Q96LB2 | BAM8-22 antagonism; active compounds read low | B-score at 10 µM | AID 588676, 2011;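 active = calcium-response B-score plate-corrected more than 3 library SD below zero, starting fluorescence within 5 deviations, no agonist response on first addition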;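 note: peak minus trough fluorescence over baseline after final BAM8-22 challenge near maximal dose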
# MrgX1 ag – agonists of human MrgX1 receptor, primary screen, HEK293 cells, Fluo-4 calcium flux; Fluo-4 calcium fluorescence, agonist mode; active compounds read high; B-score at 10 µM; actives 0.44% (n = 310,000); AID 588627, 2011;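 active = calcium response B-score plate-corrected fluorescence ratio at least 3 library SD, with starting fluorescence B-score inside 5 SD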
#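 times = overnight plating, then 30 min 37 °C plus 30 min room-temperature dye loading | assay system = stable human MrgX1 HEK293 cell line | input = fifteen thousand cells per well | signal = kinetic calcium dye fluorescence, Fluo-4 NW | dosing = compound delivered in addition one of three | read-out = B-scored fluorescence response ratio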
# RGS4 pot – RGS4 potentiators or activators, primary screen, cell-based, HEK293 M3R inducible RGS4, calcium flux; AID 463111, 2010; B-score at 10 µM; actives 0.92% (n = 310,000); carbachol calcium flux Fluo4; active compounds read low;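 active = B-score of the integrated calcium signal more than 4 SD below the library mean, with starting fluorescence not abnormally high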;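 note: negative B-score means reduced calcium response which marks RGS4 activation or potentiation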
#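 System – HEK293 FlpIn-TREx cells, stable M3R, doxycycline-inducible RGS4 · Reagent – ECmax carbachol challenge · Times – compound preincubation 20 min at room temperature before agonist · Technique – Fluo4 fluorescence kinetic imaging of calcium · Measure – B score of integrated Fluo4 ratio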
# RGS4 block – RGS4 inhibitors, primary screen, cell-based, HEK293 M3R inducible RGS4, calcium flux; AID 463165, 2010; B-score at 10 µM; Fluo-4 calcium flux; active compounds read high; triggered by carbachol at its EC20; actives 0.45% (n = 310,000); Regulator of G-protein signaling 4 (Homo sapiens), P49798;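 active = B-score, a plate-corrected calcium signal, over three deviations above library mean, with baseline fluorescence within five deviations of library mean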;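 note: RGS4 expression induced by doxycycline in cells with stable M3 receptor; B-score is computed from the integrated fluorescence ratio over baseline after carbachol; higher B-score means a larger calcium signal and so more RGS4 inhibition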
# Target sequence (P49798 whole entry, looked up): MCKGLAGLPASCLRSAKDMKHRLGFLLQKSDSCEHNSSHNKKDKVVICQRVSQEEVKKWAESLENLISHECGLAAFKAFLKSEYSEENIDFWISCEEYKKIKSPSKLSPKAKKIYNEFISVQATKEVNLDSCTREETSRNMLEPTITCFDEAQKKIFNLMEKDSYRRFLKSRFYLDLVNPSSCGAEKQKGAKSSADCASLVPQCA
# * hit, by the source's call; i = inactive; / = not tested or not shown.
SMILES,MrgX1 PAM,MrgX1 antag,MrgX1 ag,RGS4 pot,RGS4 block
Cn1cc(C(=O)N/N=C/C2=C(N3CCOCC3)C(=C\c3ccccc3)/CC2)ccc1=O,i,i,i,i,i
Cc1c(Cc2ccccc2)sc(/N=C/c2c(O)ccc3ccccc23)c1C(N)=O,i,-7.62*,i,i,i
COc1ccc(OCc2cc(C(=O)NCCN3CCCc4ccccc43)no2)c(Cl)c1,i,i,i,-7.47*,i
CC(C)CN(CC(C)C)S(=O)(=O)N1CCC(C(=O)NCc2ccc(F)cc2)CC1,i,i,i,i,i
CC1=C(C)/C(=N\OS(=O)(=O)c2ccc(C)cc2)C=CC1=O,i,-5.19*,i,/,/
COc1ccc(CCN2C(=O)c3[nH]nc(-c4ccccc4O)c3C2c2cccc(Cl)c2)cc1 (centres undefined),i,i,i,i,i
O=C1C(Cl)=C(NCCCO)C(=O)c2ccccc21,i,i,i,i,i
CCOc1ccc(/C=N/NC(=O)c2nnn(-c3nonc3N)c2CN(C)C2CCCCC2)cc1,i,i,i,i,i
COc1ccc(C2=NOC(Cn3nc(C(=O)NCC4CC4)cc3-c3ccccc3)C2)cc1 (centres undefined),7.89*,i,i,i,i
CC1CCN(C(=O)CN(c2ccc3c(c2)OCCO3)S(=O)(=O)c2ccccc2)CC1,i,i,i,i,i
CN(C)CCOc1ccc2ccccc2c1,i,i,i,i,i
CCn1c2ccccc2c2cc(/C=N/n3cn[nH]c3=S)ccc21,i,i,i,i,i
CCCc1cc(C(=O)Nc2ccc(C(=O)c3ccc(C)cc3)cc2)n(C)n1,i,i,i,-7.39*,i
Cc1cc(C)c(C(N)=O)c(Nc2cccc(Cl)c2)n1,i,i,i,i,i
O=C(Nc1ccc(Oc2ccccc2)cc1)C1CCN(c2c3c(nc4ncnn24)CCC3)CC1,i,i,i,-11.8*,i
C=C(C)CSc1[nH]c(=O)cc(C)c1C#N,i,i,i,i,i
CCCCCN1C(=O)/C(=C/c2c(N3CCc4ccccc4C3)nc3ccccn3c2=O)SC1=S,i,-8.67*,i,i,i
COc1ccc(CC(NC(C)=O)C(=O)NC2CCN(c3nnnn3-c3ccccc3)CC2)cc1OC (centres undefined),i,i,i,i,i
Cc1[nH]c2ccccc2c1C1(O)C(=O)N(C(C)C)c2ccccc21 (centres undefined),i,i,i,i,i
Cc1ccccc1N/N=C/c1sc(=O)n(Cc2cccc(C(=O)O)c2)c1Cl,i,i,i,i,i
CCN1C(=O)c2cccc3c(S(=O)(=O)Nc4ccncc4)ccc1c23,i,i,i,i,i
COC(=O)Nc1ccc([N+](=O)[O-])cc1OC,i,-7.45*,i,i,i
O=C(Oc1ccc([N+](=O)[O-])cc1)c1cncc(Br)c1,i,i,i,i,i
COc1ccc(NC(=O)c2cc3cccc(OC)c3oc2=Nc2ccc(C(=O)O)cc2)cc1OC,/,/,/,i,i
COc1ccccc1NS(=O)(=O)c1cc(NC(=O)CCc2nc3ccccc3c(=O)[nH]2)ccc1C,i,i,i,i,i
SMILES,MrgX1 PAM,MrgX1 antag,MrgX1 ag,RGS4 pot,RGS4 block
O=C(O)c1ccc(CNC(=O)c2ccc3c(c2)C(=O)N(Cc2cccnc2)C3=O)cc1,i,-4.88*,i,i,i
CC(Sc1nnc2c(n1)[nH]c1ccccc12)C(=O)N(C)C1CCCCC1 (centres undefined),i,-7.18*,i,i,i
Cc1oc(-c2ccccc2F)nc1CS(=O)(=O)CC(=O)NCCN(C)C1CCCCC1,i,-5.72*,i,i,i
CC(=O)Nc1ccc(S(=O)(=O)N2C(C)CCCC2C)cc1 (centres undefined),i,i,i,i,i
Cc1ccc(C2NC(=O)NC(O)(C(F)(F)F)C2C(=O)c2ccccc2)o1 (centres undefined),i,i,i,i,i
CC(C)(C)OC(=O)NCCCCCNC(=O)c1[nH]cnc1C(=O)N[C@@H](Cc1ccccc1)C(=O)OCc1ccccc1,i,i,i,-7.5*,i
Cc1cccc(-n2c(C)cc(C=C3C(=O)c4ccccc4C3=O)c2C)c1,i,i,i,-10*,i
CCN(CC)c1ccc2cc(/C(N)=N/NC(=O)c3cccs3)c(=O)oc2c1,27.2*,i,i,i,i
COc1ccc(CNC(=O)C/C(C)=N/NC(=O)C23CC4CC(CC(C4)C2)C3)cc1,i,i,i,i,i
Cc1sc2ncnc(N3CCC(C(=O)NNC(=O)COc4ccccc4Cl)CC3)c2c1C,i,-6.97*,i,-8.04*,i
Cc1nc2cc(Nc3ccncc3)ccc2s1,i,i,i,i,i
O=S(=O)(Nc1nnc(C(F)(F)F)s1)c1ccc(Cl)cc1,i,i,i,i,i
O=C(NCc1nnc2c(C(F)(F)F)cc(Cl)cn12)c1cccs1,i,i,i,i,i
O=C(O)c1cc(N/N=C/C=C/c2ccccc2)ccc1Cl,i,i,i,i,i
O=C(N/N=C/c1c(O)ccc2ccccc12)c1ccc(CO)nc1,i,i,i,i,i
CCOC(=O)c1c(N2C(=O)Nc3ccccc3N2O)sc2c1CCCC2,i,i,37.5*,i,i
CCCCCc1cc(=O)oc2c(C(CCN3CCCC3)c3cc(OC)c(OC)c(OC)c3)c(OC)cc(OC)c12 (centres undefined),i,-5.35*,i,i,i
Cc1ccc(NS(=O)(=O)c2cc(Br)cnc2N)c(Cl)c1,i,i,i,-6.95*,i
CCC12CSc3nc(Cl)ccc3N1C(=O)C(=O)N2C (centres undefined),/,/,/,i,i
CN(C)c1ccc(S(=O)(=O)N2CCCCC2)cc1NC(=O)CN1C(=O)NC2(CCCC2)C1=O,i,i,i,i,i
COc1nc(Nc2ccc([N+](=O)[O-])cc2)nc(NC2CCCCC2)n1,i,i,i,i,i
COc1ccc(OC)c(CN2CCN(C(=O)c3cccc(S(=O)(=O)Nc4ccccc4OC)c3)CC2)c1,i,i,i,i,i
CCN(CC)C(CNC(=O)c1cc(=O)[nH]c2ccccc12)c1ccccc1Cl (centres undefined),i,i,i,-7.47*,i
COc1cccc(OC(=O)c2cc3ccccc3oc2=O)c1,i,-5.04*,i,i,i
CCOC(=O)c1cc2sccc2n1Cc1ccccc1,i,i,i,i,i
